According to ChEMBL document CHEMBL1132167, “Flavonoid-related modulators of multidrug resistance: synthesis, pharmacological activity, and structure-activity relationships” (J Med Chem, 1999):

Key:
[1] = Modulation factor: IC50(DOX alone)/IC50(DOX+modulator).; assay type: functional
In short: (§1)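 K562/DOX human erythroleukemia cells (doxorubicin-selected, Pgp-overexpressing; RPMI-1640 + 10% FCS) exposed 72 h to seven graded doxorubicin concentrations (six wells each) plus tested compound at 1 or 5 μM, DMSO ≤0.1% final. MTT formazan dissolved in DMSO, A570 read. Survival relative to untreated wells; DOX IC50 by linear interpolation; MF = IC50(DOX alone)/IC50(DOX + compound). Mean of ≥2 independent experiments.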

[2] = target: T1, ATP-dependent translocase ABCB1 (Homo sapiens, UniProt P08183); test: Pgp transport inhibitory activity at 1 uM was measured by JC-1 accumulation assay method using JC-1 as substrate; assay type: functional
T1 sequence (P08183 whole entry): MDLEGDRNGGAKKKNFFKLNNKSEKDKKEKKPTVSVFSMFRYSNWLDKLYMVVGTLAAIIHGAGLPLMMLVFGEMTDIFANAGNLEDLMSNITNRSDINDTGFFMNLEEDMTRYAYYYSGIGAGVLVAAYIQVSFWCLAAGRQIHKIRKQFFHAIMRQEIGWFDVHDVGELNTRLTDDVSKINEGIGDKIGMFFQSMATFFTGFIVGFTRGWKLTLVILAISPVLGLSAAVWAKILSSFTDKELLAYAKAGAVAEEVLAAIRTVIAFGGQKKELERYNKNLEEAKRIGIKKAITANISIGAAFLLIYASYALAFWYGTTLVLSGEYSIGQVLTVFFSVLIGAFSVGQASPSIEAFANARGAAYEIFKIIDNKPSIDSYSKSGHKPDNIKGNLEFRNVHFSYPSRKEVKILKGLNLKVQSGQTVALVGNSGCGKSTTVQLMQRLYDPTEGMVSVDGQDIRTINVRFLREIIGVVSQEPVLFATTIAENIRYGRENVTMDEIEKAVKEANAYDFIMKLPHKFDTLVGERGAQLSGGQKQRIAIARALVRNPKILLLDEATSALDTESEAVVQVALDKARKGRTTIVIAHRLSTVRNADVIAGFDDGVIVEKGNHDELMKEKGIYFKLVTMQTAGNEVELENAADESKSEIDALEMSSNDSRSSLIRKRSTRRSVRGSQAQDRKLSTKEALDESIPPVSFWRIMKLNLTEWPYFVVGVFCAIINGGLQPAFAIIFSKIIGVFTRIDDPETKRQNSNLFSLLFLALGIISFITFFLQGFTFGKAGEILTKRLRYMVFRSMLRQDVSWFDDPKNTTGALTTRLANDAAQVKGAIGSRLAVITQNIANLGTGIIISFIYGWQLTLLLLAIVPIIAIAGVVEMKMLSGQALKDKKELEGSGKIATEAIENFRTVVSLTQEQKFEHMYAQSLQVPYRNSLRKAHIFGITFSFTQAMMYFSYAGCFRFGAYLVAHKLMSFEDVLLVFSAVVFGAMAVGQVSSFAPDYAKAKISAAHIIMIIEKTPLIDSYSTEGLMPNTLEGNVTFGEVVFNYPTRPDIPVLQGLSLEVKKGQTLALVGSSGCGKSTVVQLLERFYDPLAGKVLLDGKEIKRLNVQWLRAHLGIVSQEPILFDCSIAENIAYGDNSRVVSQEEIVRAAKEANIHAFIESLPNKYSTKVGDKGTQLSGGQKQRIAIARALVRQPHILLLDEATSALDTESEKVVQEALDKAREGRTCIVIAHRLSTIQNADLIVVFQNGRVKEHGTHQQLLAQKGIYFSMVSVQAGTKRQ
In short: (§2)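 JC-1 stock (1 mg/mL in DMSO) diluted to 5 μg/mL in PBS with 1 g/L glucose, then filtered to remove aggregates (monomer 0.2 μM final). Washed K562/DOX cells at 5×10^5/mL were incubated with JC-1 and compound concurrently at 37 °C, DMSO ≤0.5%. Fluorescence (485/590 nm) was followed to plateau, about 2 h. Accumulation is expressed as % of the 5 μM S9788 plate control after subtracting JC-1 alone. Mean of ≥2 experiments.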

K562 [3] = test: Modulation factor: IC50(DOX alone)/IC50(DOX+modulator); assay type: functional, Homo sapiens; in short: as §1
[4] = target: T1, ATP-dependent translocase ABCB1; test: Pgp transport inhibitory activity at 10 uM was measured by JC-1 accumulation assay method using JC-1 as substrate; assay type: functional; in short: as §2
[5] = target: T1, ATP-dependent translocase ABCB1; test: Pgp transport inhibitory activity at 5 uM was measured by JC-1 accumulation assay method using JC-1 as substrate; assay type: functional; in short: as §2
K562 [6] = test: Ability to potentiate DOX cytotoxicity on K562/DOX MDR cells. Cell survival was assayed by MTT conversion; assay type: functional, cell-based; details: Homo sapiens; in short: as §1
[7] = (§3) modulation factor: IC50 (uM); assay type: functional
[8] = as §3; assay type: functional; remark: listed apart in the source

Row | Structure (SMILES) | Modulation factor [1] | Relative JC-1 accumulation [2] | Modulation factor (K562 [3]) | Relative JC-1 accumulation [4] | Relative JC-1 accumulation [5] | IC50 (K562 [6]) [µM] | Modulation factor [7] | Modulation factor [8]
1 | COc1ccc(C2CC(=O)c3c(O)cc(OCC(=O)N4CCN(Cc5cc(OC)c(OC)c(OC)c5)CC4)cc3O2)cc1O (configuration not stated) | 21 | 0 | 2 | 8 | 3 | > 20 | – | –
2 | CCOC(=O)COc1cc(-c2cc(=O)c3c(O)cc(OCC(=O)N4CCN(Cc5ccccc5)CC4)cc3o2)ccc1OC | 21 | 10 | 4 | 38 | 35 | > 20 | – | –
3 | COc1ccc(CCN(C)CCCC(C#N)(c2ccc(OC)c(OC)c2)C(C)C)cc1OC (configuration not stated) [VERAPAMIL] | – | – | – | – | – | 37 | 7 | 31
4 | COc1ccc(C2CC(=O)c3c(O)cc(OCC(=O)N4CCN(Cc5ccc(OC)c(OC)c5OC)CC4)cc3O2)cc1O (configuration not stated) | 42 | 4 | 11 | 69 | 50 | 16 | – | –
5 | COc1ccc(C2CC(=O)c3c(O)cc(OCC(=O)N4CCN(Cc5ccc(OC)c(OC)c5OC)CC4)cc3O2)cc1OC(C)=O (configuration not stated) | – | 33 | – | 91 | 82 | > 20 | 8 | 31
6 | COc1ccc(CCC(=O)c2c(O)cc(OCC(=O)N3CCN(Cc4ccc(OC)c(OC)c4OC)CC3)cc2O)cc1O | – | 2 | – | 5 | – | > 20 | – | 3
7 | CCOC(=O)COc1cc(-c2cc(=O)c3c(O)cc(OCC(=O)N4CCN(Cc5ccc(OC)c(OC)c5OC)CC4)cc3o2)ccc1OC | 22 | 14 | 9 | 73 | 69 | > 20 | – | –
8 | CCOC(=O)COc1cc(OCC(=O)N2CCN(Cc3ccc(OC)c(OC)c3OC)CC2)c2c(=O)cc(-c3ccc(OC)c(OCC(=O)OCC)c3)oc2c1 | 1 | 1 | – | 59 | 10 | > 20 | – | –
9 | COc1ccc(-c2cc(=O)c3c(O)cc(O[C@@H]4O[C@H](CO)[C@H](O)[C@@H](O)[C@H]4O)cc3o2)cc1OCC(=O)N1CCN(Cc2ccc(OC)c(OC)c2OC)CC1 | – | 0 | – | 0 | 0 | > 20 | – | 1
10 | CCOC(=O)COc1cc(-c2cc(=O)c3c(O)cc(OCC(=O)N4CCN(Cc5cccc(OC)c5OC)CC4)cc3o2)ccc1OC | 24 | 2 | 5 | 28 | 22 | > 20 | – | –
11 | CCOC(=O)COc1cc(O)c2c(=O)cc(-c3ccc(OC)c(OCC(=O)N4CCN(Cc5ccc(OC)c(OC)c5)CC4)c3)oc2c1 | 25 | 4 | 2 | 31 | 26 | 9 | – | –
12 | COc1ccc(-c2cc(=O)c3c(O)cc(O[C@@H]4O[C@H](CO[C@@H]5O[C@@H](C)[C@H](O)[C@@H](O)[C@H]5O)[C@@H](O)[C@H](O)[C@H]4O)cc3o2)cc1OCC(=O)N1CCN(Cc2ccc(OC)c(OC)c2OC)CC1 | – | 0 | – | 0 | 0 | > 20 | – | 1
13 | COc1ccc(C2CC(=O)c3c(O)cc(OCC(=O)N4CC[N+](C)(Cc5ccc(OC)c(OC)c5OC)CC4)cc3O2)cc1O.[I-] (configuration not stated) | 1 | 0 | – | 0 | 0 | > 20 | – | –
14 | COc1ccc(/C=C/C(=O)c2c(O)cc(OCC(=O)N3CCN(Cc4ccc(OC)c(OC)c4OC)CC3)cc2O)cc1O | – | 3 | – | 21 | 17 | > 20 | 9 | 45
15 | CCOC(=O)COc1cc(O)c2c(=O)cc(-c3ccc(OC)c(OCC(=O)N4CCN(Cc5ccccc5Cl)CC4)c3)oc2c1 | 7 | 7 | 2 | 24 | 13 | > 20 | – | –
16 | COc1ccc(C2CC(=O)c3c(OC(=O)C(C)(C)C)cc(OCC(=O)N4CCN(Cc5ccc(OC)c(OC)c5OC)CC4)cc3O2)cc1OC(=O)C(C)(C)C (configuration not stated) | – | 72 | – | 75 | 82 | > 20 | 18 | 45
17 | CCOC(=O)COc1cc(O)c2c(=O)cc(-c3ccc(OC)c(OCC(=O)N4CCN(Cc5ccc(OC)c(OC)c5OC)CC4)c3)oc2c1 | 17 | 7 | 3 | 59 | 56 | > 20 | – | –
18 | COc1ccc(-c2cc(=O)c3c(O)cc(OCC(=O)N4CCN(Cc5ccc(OC)c(OC)c5OC)CC4)cc3o2)cc1O | 78 | 4 | 11 | 30 | 50 | 6 | – | –
19 | COc1ccc(C2CC(=O)c3c(OC(C)=O)cc(OCC(=O)N4CCN(Cc5ccc(OC)c(OC)c5OC)CC4)cc3O2)cc1OC(C)=O (configuration not stated) | – | 2 | – | 75 | 55 | > 20 | 10 | 31
20 | COc1ccc(C2CC(=O)c3c(O)cc(OCC(=O)N4CCN(Cc5ccc(OC)c(OC)c5)CC4)cc3O2)cc1O (configuration not stated) | 31 | 0 | 4 | 31 | 9 | > 20 | – | –
21 | CCOC(=O)COc1cc(-c2cc(=O)c3c(O)cc(OCC(=O)N4CCN(Cc5ccc(Cl)cc5)CC4)cc3o2)ccc1OC | 22 | 6 | 4 | 23 | 14 | 14 | – | –
22 | CCOC(=O)COc1cc(-c2cc(=O)c3c(O)cc(OCC(=O)N4CCN(Cc5ccc(OC)c(OC)c5)CC4)cc3o2)ccc1OC | 23 | 3 | 4 | 27 | 28 | > 20 | – | –
23 | CCOC(=O)COc1cc(O)c2c(=O)cc(-c3ccc(OC)c(OCC(=O)N4CCN(Cc5cc(OC)c(OC)c(OC)c5)CC4)c3)oc2c1 | 25 | 5 | 5 | 55 | 56 | 11 | – | –
24 | COc1ccc(C2CC(=O)c3c(O)cc(OCC(=O)N4CCN(Cc5cccc(OC)c5OC)CC4)cc3O2)cc1O (configuration not stated) | 28 | 0 | 4 | 6 | 2 | > 20 | – | –
25 | COc1ccc(-c2cc(=O)c3c(OCC(=O)N4CCN(Cc5ccc(OC)c(OC)c5OC)CC4)cc(OCc4ccccc4)cc3o2)cc1OCc1ccccc1 | – | 28 | – | 56 | 50 | 8 | 14 | 45
26 | COc1ccc(-c2cc(=O)c3c(O)cc(OCC(=O)N4CCN(Cc5ccc(OC)c(OC)c5OC)CC4)cc3o2)cc1OCC(=O)N1CCN(Cc2ccc(OC)c(OC)c2OC)CC1 | – | 22 | 1 | 53 | 60 | 2 | – | –
27 | COc1ccc(-c2cc(=O)c3c(OCC(=O)N4CCN(Cc5ccc(OC)c(OC)c5OC)CC4)cc(O)cc3o2)cc1O | 1 | 0 | – | 0 | 0 | > 20 | – | –
28 | COc1ccc(-c2cc(=O)c3c(O)cc(O)cc3o2)cc1OCC(=O)N1CCN(Cc2ccc(OC)c(OC)c2OC)CC1 | – | 0 | – | 0 | 0 | > 20 | – | 1
29 | CCOC(=O)COc1cc(-c2cc(=O)c3c(O)cc(OCC(=O)N4CCN(Cc5cc(OC)c(OC)c(OC)c5)CC4)cc3o2)ccc1OC | 31 | 2 | 3 | 24 | 26 | > 20 | – | –
